Assay results taken from ChEMBL document CHEMBL1153051, “Peperomins as anti-inflammatory agents that inhibit the NF-kappaB signaling pathway” (Bioorg Med Chem Lett, 2009).
The source made the active and inactive calls. The rule behind the calls is not given here.

Key:
[1] = target: T1, Inhibitor of nuclear factor kappa-B kinase subunit beta (Homo sapiens) (UniProt O14920); experiment: Inhibition of human FLAG-tagged IKK-beta expressed in HEK293 cells at 50 uM by Western blot analysis in presence of ATP; assay type: cell-based
T1 sequence (whole entry): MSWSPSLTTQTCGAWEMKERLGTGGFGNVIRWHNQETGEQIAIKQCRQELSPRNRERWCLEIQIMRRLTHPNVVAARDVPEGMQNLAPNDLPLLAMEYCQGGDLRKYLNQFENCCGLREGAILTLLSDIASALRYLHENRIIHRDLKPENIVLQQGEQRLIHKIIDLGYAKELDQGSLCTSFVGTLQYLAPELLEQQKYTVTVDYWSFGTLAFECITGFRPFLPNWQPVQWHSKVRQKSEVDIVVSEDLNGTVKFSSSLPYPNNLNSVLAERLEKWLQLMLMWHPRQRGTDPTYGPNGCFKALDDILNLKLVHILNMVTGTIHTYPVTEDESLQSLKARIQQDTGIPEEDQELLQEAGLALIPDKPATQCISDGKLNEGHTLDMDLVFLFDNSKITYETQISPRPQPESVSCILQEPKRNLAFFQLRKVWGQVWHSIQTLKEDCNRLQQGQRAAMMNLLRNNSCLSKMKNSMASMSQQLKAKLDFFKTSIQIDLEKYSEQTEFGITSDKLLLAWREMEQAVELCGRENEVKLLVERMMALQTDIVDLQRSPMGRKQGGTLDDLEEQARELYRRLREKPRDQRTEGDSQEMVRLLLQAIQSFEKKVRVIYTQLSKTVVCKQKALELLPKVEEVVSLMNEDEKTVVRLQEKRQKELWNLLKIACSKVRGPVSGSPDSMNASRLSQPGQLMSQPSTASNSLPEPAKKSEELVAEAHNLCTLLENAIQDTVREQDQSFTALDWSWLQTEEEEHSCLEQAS
In short: (§1)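 FLAG-IKKβ was transiently overexpressed in HEK293 cells for 24 h, then immunoprecipitated with anti-FLAG antibody. Precipitates were incubated with or without compound before the kinase reaction, and the phosphorylated product was read out by Western blot.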

A549 [2] = experiment: Cytotoxicity against human A549 cells upto 100 uM after 6 hrs by MTT assay; assay type: cell-based; conditions: a549, 6 h
In short: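 A549 viability by MTT after 6 h exposure to a range of compound concentrations, no cytokine. Viability given as %, means ± SD of triplicate cultures.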

A549 [3] = experiment: Selectivity for inhibition of IL1-induced cell surface ICAM1 expression over inhibition of IL1-induced COX2 expression in human A549 cells; assay type: functional
[4] = target: T2, Inhibitor of nuclear factor kappa-B kinase subunit alpha (Homo sapiens) (UniProt O15111); experiment: Inhibition of N-terminal GST-fused human IkappaBalpha (1 to 54) expressed in Escherichia coli BL21
T2 sequence (whole entry): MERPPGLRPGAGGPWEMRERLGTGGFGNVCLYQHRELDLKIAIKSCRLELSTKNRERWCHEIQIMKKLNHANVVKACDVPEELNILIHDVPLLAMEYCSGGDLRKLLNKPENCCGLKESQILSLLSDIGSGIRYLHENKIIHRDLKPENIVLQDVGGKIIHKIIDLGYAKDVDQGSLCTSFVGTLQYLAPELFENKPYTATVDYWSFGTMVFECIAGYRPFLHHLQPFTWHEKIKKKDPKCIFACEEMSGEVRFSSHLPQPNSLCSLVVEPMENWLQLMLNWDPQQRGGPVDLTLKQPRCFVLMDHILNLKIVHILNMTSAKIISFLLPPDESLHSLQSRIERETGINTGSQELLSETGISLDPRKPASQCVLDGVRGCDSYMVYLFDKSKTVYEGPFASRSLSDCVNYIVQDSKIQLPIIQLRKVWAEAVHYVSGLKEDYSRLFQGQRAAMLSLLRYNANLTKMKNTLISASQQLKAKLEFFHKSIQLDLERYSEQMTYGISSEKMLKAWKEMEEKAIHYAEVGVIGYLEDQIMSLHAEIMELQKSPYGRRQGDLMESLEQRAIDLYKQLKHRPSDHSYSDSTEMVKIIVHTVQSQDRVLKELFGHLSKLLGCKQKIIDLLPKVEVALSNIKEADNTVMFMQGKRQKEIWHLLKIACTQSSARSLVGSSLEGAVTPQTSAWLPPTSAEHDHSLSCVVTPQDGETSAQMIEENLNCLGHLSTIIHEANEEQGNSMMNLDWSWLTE
In short: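 IKK complex was immunoprecipitated with anti-IKKα from A549 cells. Cells were pretreated 1 h with compound, then given TNF-α (2.5 ng/mL) for 15 min. Precipitates phosphorylated GST-IκBα(1–54) with or without ATP (10 µM). Phospho-substrate was detected by Western blot with anti-phospho-IκB antibody, with bands quantified relative to IKKα.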

A549 [5] = experiment: Inhibition of IL1-induced IKK-beta expression in human A549 cells at 100 uM preincubated for 1 hr before IL1 challenge measured after 5 to 30 mins by Western blot analysis; assay type: functional, cell-based
A549 [6] = experiment: Antiinflammatory activity in human A549 cells assessed as substantial decrease in TNF-alpha-induced cell surface ICAM1 expression at > 10 uM preincubated for 1 hr before TNFalpha challenge measured after 6 hrs by Western blot analysis; assay type: functional, cell-based
In short: (§2)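 A549 cells pretreated 1 h with peperomins at various concentrations, then TNF-α (2.5 ng/mL) or IL-1 (0.25 ng/mL) added for 6 h with compound still present. Whole-cell lysates were Western blotted for ICAM-1, with β-actin as loading control.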

[7] = target: T3, NF-kappa-B inhibitor alpha (Homo sapiens) (UniProt P25963); experiment: Inhibition of TNF-alpha-stimulated IkappaBalpha degradation in human A549 cells at 0.1 to 100 uM preincubated for 1 hr before TNFalpha challenge measured after 15 mins by Western blot analysis
T3 sequence (whole entry): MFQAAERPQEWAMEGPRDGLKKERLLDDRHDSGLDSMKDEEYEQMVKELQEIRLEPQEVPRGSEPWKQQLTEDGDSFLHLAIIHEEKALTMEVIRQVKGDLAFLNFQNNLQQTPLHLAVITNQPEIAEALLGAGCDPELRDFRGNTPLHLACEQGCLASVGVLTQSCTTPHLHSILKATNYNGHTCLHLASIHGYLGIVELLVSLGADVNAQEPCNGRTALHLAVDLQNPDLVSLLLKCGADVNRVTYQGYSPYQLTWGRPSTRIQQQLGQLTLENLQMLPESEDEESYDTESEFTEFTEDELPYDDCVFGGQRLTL

A549 [8] = experiment: Inhibition of TNF-alpha-induced IKK-beta expression in human A549 cells at 100 uM preincubated for 1 hr before TNFalpha challenge measured after 5 to 30 mins by Western blot analysis; assay type: functional, cell-based
A549 [9] = experiment: Antiinflammatory activity in human A549 cells assessed as reduction of TNF-alpha-induced increase in cell surface ICAM1 expression preincubated for 1 hr before TNFalpha challenge measured after 6 hrs by ELISA; assay type: functional, cell-based
In short: (§3)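 Cell ELISA of surface ICAM-1 on A549 cells. Cells were pretreated 1 h across a concentration series, then stimulated 6 h with TNF-α (2.5 ng/mL) or IL-1 (0.25 ng/mL) with compound present. Values are means ± SD of triplicate cultures.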

A549 [10] = experiment: Antiinflammatory activity in human A549 cells assessed as complete decrease in TNF-alpha-induced cell surface ICAM1 expression at 100 uM preincubated for 1 hr before TNFalpha challenge measured after 6 hrs by Western blot analysis; assay type: functional, cell-based; in short: as §2
A549 [11] = experiment: Antiinflammatory activity in human A549 cells assessed as complete decrease in IL1-induced cell surface ICAM1 expression at 100 uM preincubated for 1 hr before IL1 challenge measured after 6 hrs by Western blot analysis; assay type: functional, cell-based; in short: as §2
MCF7 [12] = experiment: Antiinflammatory activity in human MCF7 cells assessed as inhibition of IL1-induced cell surface ICAM1 expression upto 100 uM preincubated for 1 hr before IL1 challenge measured after 6 hrs by ELISA; assay type: functional, cell-based
MCF7 [13] = experiment: Antiinflammatory activity in human MCF7 cells assessed as inhibition of TNF-alpha-induced cell surface ICAM1 expression upto 100 uM preincubated for 1 hr before TNFalpha challenge measured after 6 hrs by ELISA; assay type: functional, cell-based
A549 [14] = experiment: Inhibition of IL1-induced IKKalpha expression in human A549 cells at 100 uM preincubated for 1 hr before IL1 challenge measured after 5 to 30 mins by Western blot analysis; assay type: functional, cell-based
MCF7 [15] = experiment: Cytotoxicity against human MCF7 cells upto 100 uM after 6 hrs by MTT assay; assay type: cell-based; conditions: mcf7, 6 h
A549 [16] = experiment: Selectivity for inhibition of TNF-alpha-induced cell surface ICAM1 expression over inhibition of TNF-alpha-induced COX2 expression in human A549 cells; assay type: functional
A549 [17] = experiment: Antiinflammatory activity in human A549 cells assessed as substantial decrease in IL1-induced cell surface ICAM1 expression at > 10 uM preincubated for 1 hr before IL1 challenge measured after 6 hrs by Western blot analysis; assay type: functional, cell-based; in short: as §2
A549 [18] = experiment: Inhibition of TNF-alpha-induced IKKalpha expression in human A549 cells at 100 uM preincubated for 1 hr before TNFalpha challenge measured after 5 to 30 mins by Western blot analysis; assay type: functional, cell-based
A549 [19] = experiment: Antiinflammatory activity in human A549 cells assessed as reduction of IL1-induced increase in cell surface ICAM1 expression preincubated for 1 hr before IL1 challenge measured after 6 hrs by ELISA; assay type: functional, cell-based; in short: as §3
[20] = target: T1, Inhibitor of nuclear factor kappa-B kinase subunit beta (Homo sapiens); experiment: Inhibition of human FLAG-tagged IKK-beta expressed in HEK293 cells at 0.1 to 100 uM by Western blot analysis in presence of ATP; assay type: cell-based; in short: as §1
A549 [21] = experiment: Reduction of TNF-alpha-induced COX2 expression in human A549 cells at 100 uM preincubated for 1 hr before TNFalpha challenge measured after 6 hrs by Western blot analysis; assay type: functional, cell-based
In short: (§4)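 Cox-2 protein was Western blotted in A549 cells, with β-actin as loading control. Cells were pretreated 1 h with compound at various concentrations, then exposed 6 h to TNF-α (2.5 ng/mL) or IL-1 (0.25 ng/mL) in its continued presence.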

[22] = target: T3, NF-kappa-B inhibitor alpha (Homo sapiens); experiment: Inhibition of IL1-stimulated IkappaBalpha degradation in human A549 cells at 0.1 to 100 uM preincubated for 1 hr before IL1 challenge measured after 10 mins by Western blot analysis; assay type: cell-based
A549 [23] = experiment: Antiinflammatory activity in human A549 cells assessed as reduction of IL1-induced cell surface ICAM1 expression upto 100 uM preincubated for 1 hr before IL1 challenge measured after 6 hrs by Western blot analysis; assay type: functional, cell-based; in short: as §2
A549 [24] = experiment: Antiinflammatory activity in human A549 cells assessed as reduction of TNF-alpha-induced increase in cell surface ICAM1 expression upto 100 uM preincubated for 1 hr before TNFalpha challenge measured after 6 hrs by ELISA; assay type: functional, cell-based; in short: as §3
A549 [25] = experiment: Antiinflammatory activity in human A549 cells assessed as reduction of IL1-induced increase in cell surface ICAM1 expression upto 100 uM preincubated for 1 hr before IL1 challenge measured after 6 hrs by ELISA; assay type: functional, cell-based; in short: as §3
A549 [26] = experiment: Reduction of IL1-induced COX2 expression in human A549 cells at 100 uM preincubated for 1 hr before IL1 challenge measured after 6 hrs by Western blot analysis; assay type: functional, cell-based; in short: as §4
A549 [27] = experiment: Antiinflammatory activity in human A549 cells assessed as reduction of TNF-alpha-induced cell surface ICAM1 expression upto 100 uM preincubated for 1 hr before TNFalpha challenge measured after 6 hrs by Western blot analysis; assay type: functional, cell-based; in short: as §2

With `CCCCC/C=C/C=C1/C(=O)C=C[C@@H]1C/C=C\CCCC(=O)O` the inhibition [1] was “Active”.
`C=C1C(=O)OC[C@H]1C(c1cc(OC)c2c(c1)OCO2)c1cc(OC)c2c(c1)OCO2` [PEPEROMIN E] was tested, and the Activity (A549 [2]) was “Toxic”, the “fold change (FC)” value (A549 [3]) was 10 and the inhibition [4] was “Active”. For the same compound, the inhibition (A549 [5]) was “inactive”, the Activity (A549 [6]) was “Active” and the inhibition [7] was “Active”. The Activity (A549 [8]) was “inactive”, the Activity (A549 [9]) was “Dose-dependent effect” and the Activity (A549 [10]) was “Active”. The Activity (A549 [11]) was “Active”, the Activity (MCF7 [12]) was “Active” and the Activity (MCF7 [13]) was “Active”. The inhibition (A549 [14]) was “inactive”, the Activity (MCF7 [15]) was “Non-toxic” and the “fold change (FC)” value (A549 [16]) was 10. The Activity (A549 [17]) was “Active”, the inhibition (A549 [18]) was “inactive” and the Activity (A549 [19]) was “Dose-dependent effect”. For the same compound, the inhibition [20] was “inactive”, the Activity (A549 [21]) was “Active” and the inhibition [22] was “Active”.
With `COc1cc(C(c2cc(OC)c3c(c2)OCO3)[C@@H]2COC(=O)[C@H]2C)cc2c1OCO2` the Activity (A549 [23]) was “inactive”, the Activity (A549 [24]) was “inactive” and the Activity (A549 [25]) was “inactive”. The Activity (A549 [26]) was “inactive” and the Activity (A549 [27]) was “inactive”.
For `COc1cc([C@@H](c2cc(OC)c3c(c2)OCO3)[C@@H]2COC(=O)[C@H]2C)cc(OC)c1OC`, the Activity (A549 [23]) was “inactive”, the Activity (A549 [24]) was “inactive” and the Activity (A549 [25]) was “inactive”. The Activity (A549 [26]) was “inactive” and the Activity (A549 [27]) was “inactive”.
`C=C1C(=O)OC[C@H]1[C@@H](c1cc(OC)c(OC)c(OC)c1)c1cc(OC)c2c(c1)OCO2` [2,6-DIDEHYDROPEPEROMIN B] was tested, and the Activity (A549 [2]) was “Toxic”, the inhibition [4] was “Active” and the Activity (A549 [6]) was “Active”. The Activity (A549 [9]) was “Dose-dependent effect”, the Activity (A549 [10]) was “Active” and the Activity (A549 [11]) was “Active”. For the same compound, the inhibition (MCF7 [12]) was “Active”, the Activity (MCF7 [13]) was “Active” and the Activity (MCF7 [15]) was “Non-toxic”. For the same compound, the Activity (A549 [17]) was “Active”, the Activity (A549 [19]) was “Dose-dependent effect” and the inhibition [20] was “inactive”. For the same compound, the Activity (A549 [21]) was “Active”.
